# From ChEMBL document CHEMBL1137361, “WB4101-related compounds: new, subtype-selective alpha1-adrenoreceptor antagonists (or inverse agonists?)” (J Med Chem, 2006)
# Key:
# [1] = target: T1, Alpha-1A adrenergic receptor (Homo sapiens, UniProt P35348); test: Displacement of [3H]prazosin from cloned human adrenergic alpha 1A receptor expressed in CHO cells; format: cell-based
# T1 sequence (P35348 whole entry): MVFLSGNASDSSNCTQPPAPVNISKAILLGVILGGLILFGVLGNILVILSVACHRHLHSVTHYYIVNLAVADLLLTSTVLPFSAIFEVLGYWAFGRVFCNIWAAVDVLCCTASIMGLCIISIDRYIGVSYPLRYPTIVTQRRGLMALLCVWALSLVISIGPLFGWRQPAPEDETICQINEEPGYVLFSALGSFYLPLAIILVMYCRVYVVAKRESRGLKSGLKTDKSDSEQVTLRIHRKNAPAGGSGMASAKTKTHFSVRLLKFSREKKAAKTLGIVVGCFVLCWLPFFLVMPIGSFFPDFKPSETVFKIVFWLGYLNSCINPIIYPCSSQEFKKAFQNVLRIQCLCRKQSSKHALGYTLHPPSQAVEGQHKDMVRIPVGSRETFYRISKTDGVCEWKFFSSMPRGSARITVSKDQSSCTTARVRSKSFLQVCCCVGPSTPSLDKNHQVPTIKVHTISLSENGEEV
# In short: (§1)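 Radioligand binding with [3H]prazosin as the label. Membranes came from CHO cells expressing the cloned human receptor. Affinity is expressed as pKi.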
# [2] = target: Alpha adrenergic receptor 1A and 1D (Rattus norvegicus) (UniProt P23944+P43140); test: Selectivity for Sprague-Dawley rat adrenergic alpha 1D receptor over adrenergic alpha 1A receptor; format: functional
# [3] = target: Adrenergic receptors; alpha-1 A & B (Homo sapiens) (UniProt P35348+P35368); test: Selectivity for human adrenergic alpha 1B receptor over human adrenergic alpha 1A receptor; format: protein assay
# [4] = Selectivity for 5HT1A receptor in rat hippocampus over human adrenergic alpha 1A receptor; format: tissue-based
# [5] = target: T2, Alpha-1B adrenergic receptor (Rattus norvegicus, UniProt P15823); test: Activity at adrenergic alpha 1B receptor assessed as antagonsim of phenylephrine-induced contraction of Sprague-Dawley rat spleen; format: functional, tissue-based; conditions: read-out: pA2 (converted)
# T2 sequence (P15823 whole entry): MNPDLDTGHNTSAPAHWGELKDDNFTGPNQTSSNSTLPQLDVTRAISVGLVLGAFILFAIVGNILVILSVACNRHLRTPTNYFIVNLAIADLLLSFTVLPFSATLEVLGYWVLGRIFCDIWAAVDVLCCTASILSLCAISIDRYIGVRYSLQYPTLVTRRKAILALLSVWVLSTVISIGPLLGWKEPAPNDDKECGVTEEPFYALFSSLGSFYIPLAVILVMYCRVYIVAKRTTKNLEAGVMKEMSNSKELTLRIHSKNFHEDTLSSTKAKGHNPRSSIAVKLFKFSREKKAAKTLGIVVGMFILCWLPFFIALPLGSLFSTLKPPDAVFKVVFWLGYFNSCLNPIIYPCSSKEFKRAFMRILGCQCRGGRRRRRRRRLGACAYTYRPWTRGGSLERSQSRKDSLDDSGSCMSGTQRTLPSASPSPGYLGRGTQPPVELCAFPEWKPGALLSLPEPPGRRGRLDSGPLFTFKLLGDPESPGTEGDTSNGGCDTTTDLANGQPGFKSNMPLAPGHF
# In short: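 Rat spleen contracted with (-)-phenylephrine. Blocking activity was measured as antagonism of the contraction.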
# [6] = target: T3, Alpha-1B adrenergic receptor (Homo sapiens, UniProt P35368); test: Displacement of [3H]prazosin from cloned human adrenergic alpha 1B receptor expressed in CHO cells; format: cell-based; in short: as §1
# T3 sequence (P35368 whole entry): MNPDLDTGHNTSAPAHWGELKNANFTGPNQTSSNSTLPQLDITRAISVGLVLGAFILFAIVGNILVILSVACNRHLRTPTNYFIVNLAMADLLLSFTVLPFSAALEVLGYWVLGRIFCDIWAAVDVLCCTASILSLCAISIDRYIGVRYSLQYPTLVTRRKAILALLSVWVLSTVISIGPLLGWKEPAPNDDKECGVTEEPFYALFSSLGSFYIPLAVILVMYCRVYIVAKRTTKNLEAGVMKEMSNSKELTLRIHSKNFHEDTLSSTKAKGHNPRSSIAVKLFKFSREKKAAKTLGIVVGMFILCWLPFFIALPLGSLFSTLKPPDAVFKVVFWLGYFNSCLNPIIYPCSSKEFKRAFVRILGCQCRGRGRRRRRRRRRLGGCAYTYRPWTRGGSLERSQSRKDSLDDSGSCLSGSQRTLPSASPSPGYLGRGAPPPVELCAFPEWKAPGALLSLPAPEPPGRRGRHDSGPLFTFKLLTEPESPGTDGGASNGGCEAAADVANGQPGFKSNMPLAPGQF
# [7] = target: Alpha adrenergic receptor (1a and 1d) (Homo sapiens) (UniProt P35348+P25100); test: Selectivity for human adrenergic alpha 1A receptor over human adrenergic alpha 1D receptor
# [8] = target: T4, Alpha-1D adrenergic receptor (Rattus norvegicus, UniProt P23944); test: Activity at adrenergic alpha 1D receptor assessed as antagonism on noradrenaline-induced contraction of Sprague-Dawley rat thoracic aorta; format: functional, tissue-based; conditions: read-out: pA2 (converted)
# T4 sequence (P23944 whole entry): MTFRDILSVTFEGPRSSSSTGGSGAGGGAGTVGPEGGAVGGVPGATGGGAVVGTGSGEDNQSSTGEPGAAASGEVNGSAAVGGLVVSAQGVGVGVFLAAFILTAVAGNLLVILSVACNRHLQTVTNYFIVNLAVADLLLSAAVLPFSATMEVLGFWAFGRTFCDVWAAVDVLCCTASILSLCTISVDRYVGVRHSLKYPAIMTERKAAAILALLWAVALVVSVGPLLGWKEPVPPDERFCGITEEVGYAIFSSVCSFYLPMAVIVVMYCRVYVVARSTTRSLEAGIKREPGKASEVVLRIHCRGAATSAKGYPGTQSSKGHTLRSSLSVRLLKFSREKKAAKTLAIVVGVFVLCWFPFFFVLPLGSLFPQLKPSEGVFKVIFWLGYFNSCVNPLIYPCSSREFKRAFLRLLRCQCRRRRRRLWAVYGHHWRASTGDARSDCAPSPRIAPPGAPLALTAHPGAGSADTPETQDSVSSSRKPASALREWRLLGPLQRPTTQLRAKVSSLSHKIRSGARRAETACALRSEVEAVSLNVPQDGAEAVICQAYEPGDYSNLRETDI
# In short: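 Rat thoracic aorta contracted with (-)-noradrenaline. Blocking activity was measured as antagonism of the contraction.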
# Chain of Alpha adrenergic receptor (1a and 1d) (Homo sapiens) (P25100 whole entry, looked up, one chain of several): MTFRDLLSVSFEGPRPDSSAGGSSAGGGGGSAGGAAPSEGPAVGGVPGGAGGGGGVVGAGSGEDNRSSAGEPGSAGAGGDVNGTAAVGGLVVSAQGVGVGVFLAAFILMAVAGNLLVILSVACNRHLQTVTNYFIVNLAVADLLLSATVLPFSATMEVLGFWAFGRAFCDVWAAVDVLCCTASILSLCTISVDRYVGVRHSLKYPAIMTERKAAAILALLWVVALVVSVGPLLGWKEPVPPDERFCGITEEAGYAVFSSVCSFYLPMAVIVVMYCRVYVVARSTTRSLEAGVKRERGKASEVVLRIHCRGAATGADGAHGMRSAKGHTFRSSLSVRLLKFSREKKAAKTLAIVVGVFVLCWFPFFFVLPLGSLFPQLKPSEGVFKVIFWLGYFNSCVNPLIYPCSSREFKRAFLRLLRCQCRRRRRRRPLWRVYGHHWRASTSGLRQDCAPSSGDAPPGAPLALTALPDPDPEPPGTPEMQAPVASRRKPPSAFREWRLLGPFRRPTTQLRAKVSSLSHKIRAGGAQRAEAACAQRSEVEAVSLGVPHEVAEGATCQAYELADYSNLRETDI
# Chain of Alpha adrenergic receptor 1A and 1D (Rattus norvegicus) (P43140 whole entry, looked up, one chain of several): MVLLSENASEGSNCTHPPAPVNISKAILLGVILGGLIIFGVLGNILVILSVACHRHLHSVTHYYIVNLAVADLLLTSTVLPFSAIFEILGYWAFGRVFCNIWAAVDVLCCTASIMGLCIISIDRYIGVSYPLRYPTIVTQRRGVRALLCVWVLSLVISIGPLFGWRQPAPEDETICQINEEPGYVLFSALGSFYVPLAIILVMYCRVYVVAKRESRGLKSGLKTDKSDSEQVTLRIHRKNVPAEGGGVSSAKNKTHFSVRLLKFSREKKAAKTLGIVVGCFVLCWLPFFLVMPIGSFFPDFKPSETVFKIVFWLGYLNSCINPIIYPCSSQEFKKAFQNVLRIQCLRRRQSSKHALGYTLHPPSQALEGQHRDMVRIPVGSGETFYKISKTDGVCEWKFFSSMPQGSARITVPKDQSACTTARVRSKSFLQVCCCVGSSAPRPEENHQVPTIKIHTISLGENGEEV
Compound,Ki [1],Selectivity ratio [2],Selectivity ratio [3],Selectivity ratio [4],Kb [5],Ki [6],Selectivity ratio [7],Kb [8]
COc1ccc2ccccc2c1OCCNC[C@H]1COc2cc3c(cc2O1)CCCC3,66.1 nM,245,5.6,25.7,> 10000 nM,372 nM,2.2,2570 nM
COc1cccc(OC)c1OCCNC[C@H]1COc2cc3c(cc2O1)CCCC3,25.1 nM,< 0.4,22.9,14.5,2630 nM,575 nM,13.5,4370 nM
COc1ccc2ccccc2c1OCCNC[C@H]1COc2ccccc2O1,1.58 nM,0.02,10,7.1,0.204 nM,15.8 nM,4.2,0.0209 nM
COc1cc(-c2ccccc2)ccc1OCCNC[C@H]1COc2ccccc2O1,87.1 nM,0.14,2.1,0.9,132 nM,186 nM,2.5,107 nM
COc1cccc(OC)c1OCCNC[C@H]1COc2cc3ccccc3cc2O1,33.9 nM,0.05,26.3,10.2,2450 nM,891 nM,12.3,182 nM
COc1ccc(-c2ccccc2)cc1OCCNC[C@H]1COc2ccccc2O1,5.62 nM,< 0.006,1.9,9.3,135 nM,11 nM,2.7,61.7 nM
COc1ccc2c(c1OCCNC[C@H]1COc3ccccc3O1)CCCC2,2.82 nM,0.04,6.8,3,4.47 nM,19.1 nM,5.1,4.07 nM
COc1ccc2ccccc2c1OCCNC[C@@H]1COc2ccccc2O1,4.57 nM,0.17,18.6,14.8,14.8 nM,85.1 nM,4.9,10 nM
COc1cccc(-c2ccccc2)c1OCCNC[C@H]1COc2ccccc2O1,1.2 nM,0.2,14.8,5.8,7.59 nM,17.8 nM,2.8,1.02 nM
